Assay results taken from ChEMBL document CHEMBL1148748, “Synthesis of specific bivalent probes that functionally interact with 5-HT(4) receptor dimers” (J Med Chem, 2007).

Experiments:
[1] = target: T1, 5-hydroxytryptamine receptor 4 (Homo sapiens, UniProt Q13639); test: Agonist activity at human 5HT4e receptor expressed in C6 cells assessed as cAMP accumulation relative to 5HT; assay type: functional, cell-based; design: concentration or dose not given beside the values
Procedure, shortened: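 C6 glial cells stably expressing h5-HT4(e), serum-starved 4 h, preincubated 15 min with 5 mM theophylline plus 10 µM pargyline, then compound with or without 5-HT (1 µM) 15 min at 37 °C; stopped with ice-cold 20% perchloric acid, neutralized; cAMP by radioimmunoassay; expressed as % of 5-HT response; two experiments in triplicate.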

[2] = target: T1, 5-hydroxytryptamine receptor 4; test: Displacement of [3H]GR-113808 from human 5HT4e receptor expressed in C6 cells; assay type: cell-based
[3] = target: T1, 5-hydroxytryptamine receptor 4; test: Activity at 5HT4 receptor fused with RLuc and YFP fusion proteins expressed in CHO cells by BRET dimerization assay relative to control; assay type: functional, cell-based; design: concentration or dose not given beside the values
Procedure, shortened: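 CHO cells transiently cotransfected (Jet-PEI, 8 µg DNA per 100 mm dish) with C-terminal 5-HT4R-RLuc and 5-HT4R-YFP at equimolar amounts; membrane preparations incubated with ligand (1 µM, or dose-response) at 25 °C; coelenterazine h 5 µM final; 530/485 nm emission ratio minus RLuc-alone ratio gives BRET, in mBU; % of control; three experiments in duplicate.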

[4] = target: T1, 5-hydroxytryptamine receptor 4; test: Binding affinity to Rluc fused 5HT4 receptor expressed in CHO cells; assay type: cell-based
[5] = target: T1, 5-hydroxytryptamine receptor 4; test: Binding affinity to YFP fused 5HT4 receptor expressed in CHO cells; assay type: cell-based

T1 sequence (Q13639 whole entry): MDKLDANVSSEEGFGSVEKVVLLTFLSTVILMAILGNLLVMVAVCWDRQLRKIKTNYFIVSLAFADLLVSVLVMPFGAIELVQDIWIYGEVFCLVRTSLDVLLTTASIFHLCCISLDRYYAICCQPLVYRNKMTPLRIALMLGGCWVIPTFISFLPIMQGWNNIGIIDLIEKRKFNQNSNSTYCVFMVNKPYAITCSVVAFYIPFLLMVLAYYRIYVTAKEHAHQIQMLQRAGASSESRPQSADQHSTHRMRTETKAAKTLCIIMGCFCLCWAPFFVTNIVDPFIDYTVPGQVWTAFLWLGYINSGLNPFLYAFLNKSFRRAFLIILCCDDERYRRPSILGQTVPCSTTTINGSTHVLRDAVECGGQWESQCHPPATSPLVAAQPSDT

Row | Activity [1] [%] | Ki [2] [nM] | Activity [3] [%] | Ki [4] [nM] | Compound | Ki [5] [nM]
1 | 49 | 44 | 107 | – | COc1cc(N)c(Cl)cc1C(=O)OCCN1CCC(CNC(=O)CN(CC#Cc2ccc(C#CCN(CC(=O)NCC3CCN(CCOC(=O)c4cc(Cl)c(N)cc4OC)CC3)C(=O)OC(C)(C)C)cc2)C(=O)OC(C)(C)C)CC1 | –
2 | 1 | 25 | 115 | – | COc1cc(N)c(Cl)cc1C(=O)OCCN1CCC(CNC(=O)CCCN(CC#Cc2ccc(C#CCN(CCCC(=O)NCC3CCN(CCOC(=O)c4cc(Cl)c(N)cc4OC)CC3)C(=O)OC(C)(C)C)cc2)C(=O)OC(C)(C)C)CC1 | –
3 | 5 | 23 | 108 | – | COc1cc(N)c(Cl)cc1C(=O)OCCN1CCC(CNC(=O)CCCN(CCCc2cccc(CCCN(CCCC(=O)NCC3CCN(CCOC(=O)c4cc(Cl)c(N)cc4OC)CC3)C(=O)OC(C)(C)C)c2)C(=O)OC(C)(C)C)CC1 | –
4 | 18 | 19 | 114 | – | COc1cc(N)c(Cl)cc1C(=O)OCCN1CCC(CNC(=O)CN(CCCc2ccc(CCCN(CC(=O)NCC3CCN(CCOC(=O)c4cc(Cl)c(N)cc4OC)CC3)C(=O)OC(C)(C)C)cc2)C(=O)OC(C)(C)C)CC1 | –
5 | 35 | 18 | 106 | – | COc1cc(N)c(Cl)cc1C(=O)OCCN1CCC(NC(=O)CCCN(CC#Cc2ccc(C#CCN(CCCC(=O)NC3CCN(CCOC(=O)c4cc(Cl)c(N)cc4OC)CC3)C(=O)OC(C)(C)C)cc2)C(=O)OC(C)(C)C)CC1 | –
6 | 6 | 40 | 108 | – | COc1cc(N)c(Cl)cc1C(=O)OCCN1CCC(CNC(=O)CCCN(CC#Cc2cccc(C#CCN(CCCC(=O)NCC3CCN(CCOC(=O)c4cc(Cl)c(N)cc4OC)CC3)C(=O)OC(C)(C)C)c2)C(=O)OC(C)(C)C)CC1 | –
7 | 21 | 12 | 118 | 10 | COc1cc(N)c(Cl)cc1C(=O)OCCN1CCC(NC(=O)CCCN(CCCc2ccc(CCCN(CCCC(=O)NC3CCN(CCOC(=O)c4cc(Cl)c(N)cc4OC)CC3)C(=O)OC(C)(C)C)cc2)C(=O)OC(C)(C)C)CC1 | 10
8 | 8 | 8 | 109 | – | COc1cc(N)c(Cl)cc1C(=O)OCCN1CCC(NC(=O)CCCN(CC#Cc2cccc(C#CCN(CCCC(=O)NC3CCN(CCOC(=O)c4cc(Cl)c(N)cc4OC)CC3)C(=O)OC(C)(C)C)c2)C(=O)OC(C)(C)C)CC1 | –
9 | 9 | 15 | 115 | – | COc1cc(N)c(Cl)cc1C(=O)OCCN1CCC(CNC(=O)CCCN(CCCc2ccc(CCCN(CCCC(=O)NCC3CCN(CCOC(=O)c4cc(Cl)c(N)cc4OC)CC3)C(=O)OC(C)(C)C)cc2)C(=O)OC(C)(C)C)CC1 | –
10 | 6 | 9 | 108 | – | COc1cc(N)c(Cl)cc1C(=O)OCCN1CCC(CCNC(=O)CCCCCCCCCCC(=O)NCCC2CCN(CCOC(=O)c3cc(Cl)c(N)cc3OC)CC2)CC1 | –

Second part, the compound before the results:

Row | Compound | Activity [1] [%] | Ki [2] [nM] | Activity [3] [%] | Ki [4] [nM] | Ki [5] [nM]
11 | COc1cc(N)c(Cl)cc1C(=O)OCCN1CCC(NC(=O)CCCCCCCCCCNc2nc(NCCCCCCCCCCC(=O)NC3CCN(CCOC(=O)c4cc(Cl)c(N)cc4OC)CC3)nc(NCc3ccccc3)n2)CC1 | 12 | – | 114 | – | –
12 | COc1cc(N)c(Cl)cc1C(=O)OCCN1CCC(NC(=O)CCCCCNC(=O)C2CCN(CCOC(=O)c3cc(Cl)c(N)cc3OC)CC2)CC1 | 46 | 7 | 108 | – | –
13 | COc1cc(N)c(Cl)cc1C(=O)OCCN1CCC(NC(=O)CCCCCCCCCCNC(=O)C2CCN(CCOC(=O)c3cc(Cl)c(N)cc3OC)CC2)CC1 | 5 | – | 110 | – | –
14 | COc1cc(N)c(Cl)cc1C(=O)OCCN1CCC(NC(=O)CCCN(CCCc2ccc(CCCN(CCCC(=O)NC3CCCCC3)C(=O)OC(C)(C)C)cc2)C(=O)OC(C)(C)C)CC1 | 17 | 34 | 105 | – | –
15 | COc1cc(N)c(Cl)cc1C(=O)OCCN1CCC(NC(=O)CCCCCCCCCCN(CCCCCCCCCCC(=O)NC2CCN(CCOC(=O)c3cc(Cl)c(N)cc3OC)CC2)CC(=O)NCC2CCNCC2)CC1 | 10 | – | 114 | – | –
16 | Cn1cc(C(=O)OCC2CCN(CCNS(C)(=O)=O)CC2)c2ccccc21 | 1 | – | 99 | – | 0.7
17 | COc1cc(N)c(Cl)cc1C(=O)OCCN1CCCCC1 | 45 | – | 101 | – | –
